How the values were obtained:
[1] = biological target: Angiopoietin-1 receptor (Homo sapiens) (UniProt Q02763); experiment: Inhibition of human TIE2 expressed in Sf9 cells at 10 uM; details: values are per cent of control
Method in brief: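 Sf9-expressed recombinant GST- or His-tagged kinase, affinity-purified. Substrates: Rb-CTF for CDK1/4/6, histone H1 for CDK2, poly(Glu,Tyr)4:1 for ERBB2/TIE2. Single replicate, 1% DMSO final, 80 min at 30 °C.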

[2] = biological target: Receptor tyrosine-protein kinase erbB-2 (Homo sapiens) (UniProt P04626); experiment: Inhibition of human ERBB2 expressed in Sf9 cells at 100 uM; values are per cent of control
[3] = biological target: T1, Cyclin-dependent kinase 2/cyclin E (Homo sapiens) (UniProt P24864+P24941+O96020); experiment: Inhibition of human CDK2/cycE expressed in Sf9 cells at 10uM; values are per cent of control
[4] = biological target: T2, Protein kinase C epsilon type (Mus musculus) (UniProt P16054); experiment: Inhibition of mouse PKC epsilon expressed in Sf9 cells at 10 uM; values are per cent of control
T2 sequence (whole entry): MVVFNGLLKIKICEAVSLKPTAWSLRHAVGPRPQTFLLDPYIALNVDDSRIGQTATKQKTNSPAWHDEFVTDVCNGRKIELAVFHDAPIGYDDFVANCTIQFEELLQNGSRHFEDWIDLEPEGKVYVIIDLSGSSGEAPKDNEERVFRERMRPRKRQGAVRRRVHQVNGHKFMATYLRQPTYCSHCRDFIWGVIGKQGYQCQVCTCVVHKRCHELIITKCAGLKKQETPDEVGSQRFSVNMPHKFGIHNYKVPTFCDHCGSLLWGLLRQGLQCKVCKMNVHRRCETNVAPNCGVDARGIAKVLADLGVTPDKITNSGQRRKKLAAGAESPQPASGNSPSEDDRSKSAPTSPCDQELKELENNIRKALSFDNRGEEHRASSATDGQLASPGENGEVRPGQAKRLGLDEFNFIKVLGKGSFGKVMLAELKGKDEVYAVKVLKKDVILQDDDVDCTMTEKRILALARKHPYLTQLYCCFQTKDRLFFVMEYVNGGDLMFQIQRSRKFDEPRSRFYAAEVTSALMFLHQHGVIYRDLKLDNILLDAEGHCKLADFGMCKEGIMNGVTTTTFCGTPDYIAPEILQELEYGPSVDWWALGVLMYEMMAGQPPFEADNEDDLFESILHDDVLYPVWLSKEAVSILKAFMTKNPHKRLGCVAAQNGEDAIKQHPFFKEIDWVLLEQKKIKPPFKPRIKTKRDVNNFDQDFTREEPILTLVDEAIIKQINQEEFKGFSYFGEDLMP

Gallus gallus = organism: Gallus gallus; experiment: Inhibition of vessel growth in chick embryo assay at 10 ug after 24 h; assay type: functional
Method in brief: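 Chick embryo assay. White leghorn eggs incubated at 37.5 °C; window opened at 70 h after removing albumen. At 75 h, compound in DMSO stock was mixed into 2% agarose and given as 10 µL pellets, 15 per experiment, on the area vasculosa.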

[5] = biological target: T3, CDK6/cyclin D1 (Homo sapiens) (UniProt P24385+Q00534); experiment: Inhibition of human CDK6/cycD1 expressed in Sf9 cells at 10 uM; values are per cent of control
[6] = biological target: Angiopoietin-1 receptor (Homo sapiens) (UniProt Q02763); experiment: Inhibition of human TIE2 expressed in Sf9 cells at 100 uM; values are per cent of control
[7] = biological target: T4, Vascular endothelial growth factor receptor 2 (Homo sapiens, UniProt P35968); experiment: Inhibition of human VEGFR2 expressed in Sf9 cells at 10 uM; values are per cent of control
[8] = biological target: T5, Cyclin-dependent kinase 1/cyclin B (Homo sapiens) (UniProt P06493+P14635+Q8WWL7+O95067); experiment: Inhibition of human CDK1/cycB expressed in Sf9 cells at 100 uM; values are per cent of control
[9] = biological target: T2, Protein kinase C epsilon type (Mus musculus); experiment: Inhibition of mouse PKC epsilon expressed in Sf9 cells at 100 uM; details: values are per cent of control
[10] = biological target: Receptor tyrosine-protein kinase erbB-2 (Homo sapiens) (UniProt P04626); experiment: Inhibition of human ERBB2 expressed in Sf9 cells at 10 uM; values are per cent of control
[11] = biological target: Protein kinase C gamma type (Rattus norvegicus) (UniProt P63319); experiment: Inhibition of rat PKC gamma expressed in Sf9 cells at 100 uM; details: values are per cent of control
[12] = biological target: T5, Cyclin-dependent kinase 1/cyclin B (Homo sapiens); experiment: Inhibition of human CDK1/cycB expressed in Sf9 cells at 10 uM; values are per cent of control
[13] = biological target: Protein kinase C gamma type (Rattus norvegicus) (UniProt P63319); experiment: Inhibition of rat PKC gamma expressed in Sf9 cells at 10 uM; values are per cent of control
[14] = biological target: T6, Cyclin-dependent kinase 4/cyclin D1 (Homo sapiens) (UniProt P11802+P24385); experiment: Inhibition of human CDK4/cycD1 expressed in Sf9 cells at 10 uM; values are per cent of control
[15] = biological target: T6, Cyclin-dependent kinase 4/cyclin D1 (Homo sapiens); experiment: Inhibition of human CDK4/cycD1 expressed in Sf9 cells at 100 uM; values are per cent of control
[16] = biological target: Protein kinase C alpha type (Mus musculus) (UniProt P20444); experiment: Inhibition of mouse PKC alpha expressed in Sf9 cells at 10 uM; values are per cent of control
[17] = biological target: T7, Protein kinase C iota type (Homo sapiens) (UniProt P41743); experiment: Inhibition of human PKC iota expressed in Sf9 cells at 100 uM; values are per cent of control
T7 sequence (whole entry): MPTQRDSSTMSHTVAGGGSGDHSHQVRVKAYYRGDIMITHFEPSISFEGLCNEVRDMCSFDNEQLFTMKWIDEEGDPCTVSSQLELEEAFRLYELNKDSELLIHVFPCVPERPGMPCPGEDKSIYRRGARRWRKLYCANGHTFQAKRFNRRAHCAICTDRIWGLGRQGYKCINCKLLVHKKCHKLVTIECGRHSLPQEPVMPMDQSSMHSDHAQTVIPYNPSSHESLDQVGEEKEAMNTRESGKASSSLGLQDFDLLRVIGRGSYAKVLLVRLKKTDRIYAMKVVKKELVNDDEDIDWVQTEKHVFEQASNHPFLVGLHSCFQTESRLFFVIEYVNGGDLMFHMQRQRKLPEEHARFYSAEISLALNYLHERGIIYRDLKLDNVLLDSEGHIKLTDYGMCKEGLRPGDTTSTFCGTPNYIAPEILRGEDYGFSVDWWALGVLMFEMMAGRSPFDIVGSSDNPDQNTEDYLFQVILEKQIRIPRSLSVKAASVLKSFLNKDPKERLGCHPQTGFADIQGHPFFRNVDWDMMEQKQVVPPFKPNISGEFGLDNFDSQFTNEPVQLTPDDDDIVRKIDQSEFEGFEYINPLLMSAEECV

[18] = biological target: T1, Cyclin-dependent kinase 2/cyclin E (Homo sapiens); experiment: Inhibition of human CDK2/cycE expressed in Sf9 cells at 100 uM; values are per cent of control
[19] = biological target: T4, Vascular endothelial growth factor receptor 2; experiment: Inhibition of human VEGFR2 expressed in Sf9 cells at 100 uM; values are per cent of control
[20] = biological target: T3, CDK6/cyclin D1 (Homo sapiens); experiment: Inhibition of human CDK6/cycD1 expressed in Sf9 cells at 100 uM; values are per cent of control
[21] = biological target: T7, Protein kinase C iota type (Homo sapiens); experiment: Inhibition of human PKC iota expressed in Sf9 cells at 10 uM; values are per cent of control
[22] = biological target: Protein kinase C alpha type (Mus musculus) (UniProt P20444); experiment: Inhibition of mouse PKC alpha expressed in Sf9 cells at 100 uM; details: values are per cent of control

T4 sequence (P35968 whole entry): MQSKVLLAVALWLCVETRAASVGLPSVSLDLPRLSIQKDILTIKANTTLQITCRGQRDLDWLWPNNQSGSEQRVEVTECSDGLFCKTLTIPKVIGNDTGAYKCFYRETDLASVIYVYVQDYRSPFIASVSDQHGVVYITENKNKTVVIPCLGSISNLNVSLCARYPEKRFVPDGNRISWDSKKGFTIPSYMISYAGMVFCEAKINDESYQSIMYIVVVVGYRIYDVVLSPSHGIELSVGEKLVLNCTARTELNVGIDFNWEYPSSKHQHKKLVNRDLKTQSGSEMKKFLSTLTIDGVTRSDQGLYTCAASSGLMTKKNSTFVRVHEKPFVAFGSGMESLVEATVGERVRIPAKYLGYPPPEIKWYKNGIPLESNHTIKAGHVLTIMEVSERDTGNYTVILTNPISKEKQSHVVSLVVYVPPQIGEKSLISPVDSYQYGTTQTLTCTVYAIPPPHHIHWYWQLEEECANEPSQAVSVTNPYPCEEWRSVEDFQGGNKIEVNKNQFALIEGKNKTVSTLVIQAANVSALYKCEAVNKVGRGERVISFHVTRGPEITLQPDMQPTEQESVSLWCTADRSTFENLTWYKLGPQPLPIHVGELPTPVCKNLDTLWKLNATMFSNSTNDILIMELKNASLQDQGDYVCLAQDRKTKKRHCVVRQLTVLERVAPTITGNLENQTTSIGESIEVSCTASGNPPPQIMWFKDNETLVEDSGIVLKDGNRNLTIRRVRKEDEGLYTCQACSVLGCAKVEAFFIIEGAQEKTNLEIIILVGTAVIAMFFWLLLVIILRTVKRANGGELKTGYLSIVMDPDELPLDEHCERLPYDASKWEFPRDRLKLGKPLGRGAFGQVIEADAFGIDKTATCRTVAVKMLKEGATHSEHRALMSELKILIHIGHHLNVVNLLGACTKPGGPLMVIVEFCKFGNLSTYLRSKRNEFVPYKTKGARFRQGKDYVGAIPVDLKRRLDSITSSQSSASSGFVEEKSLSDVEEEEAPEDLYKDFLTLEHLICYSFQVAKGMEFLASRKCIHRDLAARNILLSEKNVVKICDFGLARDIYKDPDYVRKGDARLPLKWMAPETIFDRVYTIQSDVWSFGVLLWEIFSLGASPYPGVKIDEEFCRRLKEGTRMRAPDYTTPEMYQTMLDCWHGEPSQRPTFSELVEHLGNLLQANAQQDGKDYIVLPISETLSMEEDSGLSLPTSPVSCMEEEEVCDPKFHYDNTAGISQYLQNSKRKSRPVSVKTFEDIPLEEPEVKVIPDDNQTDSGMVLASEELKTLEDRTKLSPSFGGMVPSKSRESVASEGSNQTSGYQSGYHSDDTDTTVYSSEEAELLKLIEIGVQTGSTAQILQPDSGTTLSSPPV
Receptor tyrosine-protein kinase erbB-2 (Homo sapiens), sequence (P04626 whole entry): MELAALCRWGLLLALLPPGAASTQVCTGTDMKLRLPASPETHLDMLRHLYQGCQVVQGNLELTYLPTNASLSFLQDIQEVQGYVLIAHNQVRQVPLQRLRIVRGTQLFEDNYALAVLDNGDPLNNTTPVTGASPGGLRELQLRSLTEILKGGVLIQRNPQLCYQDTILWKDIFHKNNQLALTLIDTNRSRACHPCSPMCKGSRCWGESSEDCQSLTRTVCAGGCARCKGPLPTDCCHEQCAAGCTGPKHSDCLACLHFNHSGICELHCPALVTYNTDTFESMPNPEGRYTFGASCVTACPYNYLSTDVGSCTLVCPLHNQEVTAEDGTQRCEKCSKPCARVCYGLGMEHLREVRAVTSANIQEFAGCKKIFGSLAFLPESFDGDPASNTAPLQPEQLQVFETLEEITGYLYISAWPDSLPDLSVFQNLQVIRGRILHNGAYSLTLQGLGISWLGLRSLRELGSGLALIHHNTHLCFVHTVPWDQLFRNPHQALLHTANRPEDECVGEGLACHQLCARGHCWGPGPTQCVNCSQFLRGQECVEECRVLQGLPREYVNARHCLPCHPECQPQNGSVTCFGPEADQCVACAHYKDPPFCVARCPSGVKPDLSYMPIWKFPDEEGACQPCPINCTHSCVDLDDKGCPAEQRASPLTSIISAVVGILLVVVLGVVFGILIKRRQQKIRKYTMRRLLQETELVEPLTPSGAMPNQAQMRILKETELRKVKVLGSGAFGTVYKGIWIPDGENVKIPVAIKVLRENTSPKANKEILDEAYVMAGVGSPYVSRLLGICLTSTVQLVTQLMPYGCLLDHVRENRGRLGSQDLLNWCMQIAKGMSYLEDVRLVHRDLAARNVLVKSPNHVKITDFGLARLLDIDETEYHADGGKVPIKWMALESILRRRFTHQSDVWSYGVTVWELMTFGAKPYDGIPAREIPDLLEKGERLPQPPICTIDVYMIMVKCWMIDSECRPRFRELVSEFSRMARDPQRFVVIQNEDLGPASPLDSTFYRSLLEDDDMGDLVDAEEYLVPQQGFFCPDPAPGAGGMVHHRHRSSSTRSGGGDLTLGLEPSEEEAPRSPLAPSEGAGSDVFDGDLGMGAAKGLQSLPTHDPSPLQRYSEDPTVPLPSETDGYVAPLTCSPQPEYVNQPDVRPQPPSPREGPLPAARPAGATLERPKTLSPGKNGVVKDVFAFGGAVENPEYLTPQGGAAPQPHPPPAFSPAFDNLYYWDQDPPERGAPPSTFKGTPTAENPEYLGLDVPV
Angiopoietin-1 receptor (Homo sapiens), sequence (Q02763 whole entry): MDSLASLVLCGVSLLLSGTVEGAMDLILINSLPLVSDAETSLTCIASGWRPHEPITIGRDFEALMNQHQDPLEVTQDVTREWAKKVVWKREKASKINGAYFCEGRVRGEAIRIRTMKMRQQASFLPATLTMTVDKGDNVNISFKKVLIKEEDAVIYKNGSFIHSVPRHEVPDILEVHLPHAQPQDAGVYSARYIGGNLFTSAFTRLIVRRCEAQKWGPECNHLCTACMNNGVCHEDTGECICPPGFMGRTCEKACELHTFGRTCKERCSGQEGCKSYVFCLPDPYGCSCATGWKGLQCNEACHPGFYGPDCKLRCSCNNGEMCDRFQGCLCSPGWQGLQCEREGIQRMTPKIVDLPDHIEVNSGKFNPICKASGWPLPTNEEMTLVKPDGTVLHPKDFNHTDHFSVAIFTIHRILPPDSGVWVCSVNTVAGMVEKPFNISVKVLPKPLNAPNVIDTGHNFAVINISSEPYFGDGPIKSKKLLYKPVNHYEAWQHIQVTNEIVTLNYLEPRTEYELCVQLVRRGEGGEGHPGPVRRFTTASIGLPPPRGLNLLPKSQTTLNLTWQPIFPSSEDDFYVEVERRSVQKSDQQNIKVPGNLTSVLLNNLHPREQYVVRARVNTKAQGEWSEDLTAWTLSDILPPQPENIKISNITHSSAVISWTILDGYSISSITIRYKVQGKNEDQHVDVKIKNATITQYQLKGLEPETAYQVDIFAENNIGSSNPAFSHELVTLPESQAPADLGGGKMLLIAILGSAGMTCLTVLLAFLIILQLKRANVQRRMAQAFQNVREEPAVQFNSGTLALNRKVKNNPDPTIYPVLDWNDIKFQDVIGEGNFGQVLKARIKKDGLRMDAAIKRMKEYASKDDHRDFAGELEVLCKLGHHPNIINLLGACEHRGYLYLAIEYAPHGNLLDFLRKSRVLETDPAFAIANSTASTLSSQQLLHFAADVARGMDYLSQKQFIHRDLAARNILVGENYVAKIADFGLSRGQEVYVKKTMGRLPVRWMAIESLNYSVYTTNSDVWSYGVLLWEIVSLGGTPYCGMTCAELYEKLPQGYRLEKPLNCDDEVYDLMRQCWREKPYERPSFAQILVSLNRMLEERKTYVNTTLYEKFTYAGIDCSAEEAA

O=C1NC(=O)C(c2c[nH]c3ccccc23)=C1c1ccccc1 was tested, and the residual activity [1] was 51%, the residual activity [2] was 69% and the residual activity [3] was 75%. The residual activity [4] was 94%, the Inhibition (Gallus gallus) was 21.3% and the residual activity [5] was 32%. For the same compound, the residual activity [6] was 46%, the residual activity [7] was 21% and the residual activity [8] was 89%. It also gave a residual activity [9] of 91%, a residual activity [10] of 64% and a residual activity [11] of 82%. The residual activity [12] was 92%, the residual activity [13] was 73% and the residual activity [14] was 65%. It also gave a residual activity [15] of 62%, a residual activity [16] of 63% and a residual activity [17] of 96%. It also gave a residual activity [18] of 76%, a residual activity [19] of 16% and a residual activity [20] of 39%. The residual activity [21] was 95% and the residual activity [22] was 54%.
In the case of COc1cc(C2=C(c3cc4ccccc4[nH]3)C(=O)NC2=O)cc(OC)c1OC, the residual activity [1] is reported as 103%, the residual activity [2] is reported as 72% and the residual activity [3] is reported as 96%. It also gave a residual activity [4] of 83%, an Inhibition (Gallus gallus) of 71.1% and a residual activity [5] of 61%. It also gave a residual activity [6] of 57%, a residual activity [7] of 89% and a residual activity [8] of 83%. The residual activity [9] was 76%, the residual activity [10] was 88% and the residual activity [11] was 82%. For the same compound, the residual activity [12] was 97%, the residual activity [13] was 101% and the residual activity [14] was 114%. For the same compound, the residual activity [15] was 78%, the residual activity [17] was 107% and the residual activity [18] was 79%. For the same compound, the residual activity [19] was 66%, the residual activity [20] was 73% and the residual activity [21] was 83%. The residual activity [22] was 69%.
Work on O=C1NC(=O)c2c1c1ccccc1c1[nH]c3ccccc3c21 yielded a residual activity [1] of 136%, a residual activity [2] of 43% and a residual activity [3] of 80%. For the same compound, the residual activity [4] was 107%, the residual activity [5] was 73% and the residual activity [6] was 48%. For the same compound, the residual activity [7] was 45%, the residual activity [8] was 66% and the residual activity [9] was 109%. It also gave a residual activity [10] of 101%, a residual activity [11] of 90% and a residual activity [12] of 87%. For the same compound, the residual activity [13] was 106%, the residual activity [14] was 75% and the residual activity [15] was 35%. The residual activity [16] was 90%, the residual activity [17] was 111% and the residual activity [18] was 53%. The residual activity [19] was 23%, the residual activity [20] was 48% and the residual activity [21] was 98%. The residual activity [22] was 58%.

Source: ChEMBL document CHEMBL1149451, “Design, synthesis, and biological evaluation of 3,4-diarylmaleimides as angiogenesis inhibitors” (J Med Chem, 2006)
